Data reported in ChEMBL document CHEMBL4190249, “Antiproliferative and apoptotic activities of sequence-specific histone acetyltransferase inhibitors” (Eur J Med Chem, 2017).
Activity calls are given as the source filed them. The calls are words filed in the database; no cut-off is given here.

Key:
[1] = tested on: A549; test: Upregulation of MIR3189 gene expression in human A549 cells at 2 uM after 48 hrs by microarray analysis relative to control; type: functional
Procedure, shortened: (§1)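 A549 cells plated at 2×10^5 cells/well, treated 48 h at 2 μM, with DMSO vehicle as control. Whole-genome transcriptional profiling followed the manufacturer's protocol. Total RNA integrity was checked by Bioanalyzer before arraying.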

[2] = tested on: A549; test: Upregulation of POLH gene expression in human A549 cells at 2 uM after 48 hrs by microarray analysis relative to control; type: functional; procedure, shortened: as §1
[3] = tested on: A549; test: Induction of apoptosis in human A549 cells at 2 uM after 48 hrs by Annexin V-FITC/ethidium homodimer-3/Hoechst 33342 staining based fluorescence microscopic method; type: functional, cell-based
Procedure, shortened: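 A549 cells seeded in chamber slides at 2×10^4 cells/well and exposed to 2 μM for 48 h; vehicle control 0.1% DMSO. Cells were washed in binding buffer and stained with FITC-annexin V (apoptotic), ethidium homodimer III (necrotic) and Hoechst 33342 (all nuclei), then imaged by confocal fluorescence microscopy.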

[4] = target: Cellular tumor antigen p53 (Homo sapiens) (UniProt P04637); test: Activation of p53 in human A549 cells assessed as downregulation of STC2 gene expression at 2 uM after 48 hrs by microarray analysis relative to control; type: cell-based; procedure, shortened: as §1
[5] = tested on: dsDNA; test: Binding affinity to 5'-ACTTATTCCATATAGA-3'/3'-TGAATAAGGTATATCT-5' dsDNA (unknown origin) assessed as change in melting temperature at 2.5 uM by spectrophotometric method; type: nucleic-acid assay
[6] = tested on: A549; test: Downregulation of ALDH1L2 gene expression in human A549 cells at 2 uM after 48 hrs by microarray analysis relative to control; type: functional; procedure, shortened: as §1
[7] = target: Cellular tumor antigen p53 (Homo sapiens) (UniProt P04637); test: Activation of p53 in human A549 cells assessed as upregulation of EDA2R gene expression at 2 uM after 48 hrs by microarray analysis relative to control; type: cell-based; procedure, shortened: as §1
[8] = tested on: A549; test: Upregulation of SULF2 gene expression in human A549 cells at 2 uM after 48 hrs by microarray analysis relative to control; type: functional; procedure, shortened: as §1
[9] = tested on: MDA-MB-231; test: Antiproliferative activity against human MDA-MB-231 cells harboring p53 mutant assessed as cell viability at 10 uM after 96 hrs by WST8 assay relative to control; type: functional; conditions: MDA-MB-231, 96 h, read-out: Activity
[10] = target: Cellular tumor antigen p53 (Homo sapiens) (UniProt P04637); test: Activation of p53 in human A549 cells assessed as downregulation of CHAC1 gene expression at 2 uM after 48 hrs by microarray analysis relative to control; type: cell-based; procedure, shortened: as §1
[11] = tested on: A549; test: Upregulation of MIR3685 gene expression in human A549 cells at 2 uM after 48 hrs by microarray analysis relative to control; type: functional; procedure, shortened: as §1
[12] = target: Cellular tumor antigen p53 (Homo sapiens) (UniProt P04637); test: Activation of p53 in human A549 cells assessed as upregulation of SESN1 gene expression at 2 uM after 48 hrs by microarray analysis relative to control; type: cell-based; procedure, shortened: as §1
[13] = target: Cellular tumor antigen p53 (Homo sapiens) (UniProt P04637); test: Activation of p53 in human A549 cells assessed as upregulation of FAS gene expression at 2 uM after 48 hrs by microarray analysis relative to control; type: cell-based; procedure, shortened: as §1
[14] = target: Cellular tumor antigen p53 (Homo sapiens) (UniProt P04637); test: Activation of p53 in human A549 cells assessed as upregulation of TP53INP1 gene expression at 2 uM after 48 hrs by microarray analysis relative to control; type: cell-based; procedure, shortened: as §1
[15] = tested on: A549; test: Upregulation of SCARNA7 gene expression in human A549 cells at 2 uM after 48 hrs by microarray analysis relative to control; type: functional; procedure, shortened: as §1
[16] = tested on: A549; test: Downregulation of SNORA9 gene expression in human A549 cells at 2 uM after 48 hrs by microarray analysis relative to control; type: functional; procedure, shortened: as §1
[17] = tested on: A549; test: Upregulation of GAS6-AS1 gene expression in human A549 cells at 2 uM after 48 hrs by microarray analysis relative to control; type: functional; procedure, shortened: as §1
[18] = target: Cellular tumor antigen p53 (Homo sapiens) (UniProt P04637); test: Activation of p53 in human A549 cells assessed as upregulation of FDXR gene expression at 2 uM after 48 hrs by microarray analysis relative to control; type: cell-based; procedure, shortened: as §1
[19] = tested on: SW-620; test: Antiproliferative activity against human SW620 cells harboring p53 mutant assessed as cell viability at 10 uM after 96 hrs by WST8 assay relative to control; type: functional; conditions: SW-620, 96 h, read-out: Activity
Procedure, shortened: (§2)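 Cells seeded at 5×10^3 per well and grown 24 h at 37°C, 5% CO2. A549 medium was DMEM with 10% FBS and 2 mM L-glutamine. SW620 medium had 10% FBS and 1% penicillin/streptomycin. Medium was then replaced with conjugate at 0.1, 1, 5 or 10 μM for 96 h. WST-8 reagent was added and absorbance read at 450 nm. Results are mean ± SD.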

[20] = tested on: MV4-11; test: Antiproliferative activity against human MV4-11 cells harboring wild type p53 after 96 hrs by WST8 assay; type: functional, cell-based; conditions: MV4-11, 96 h
[21] = tested on: dsDNA; test: Binding affinity to 5'-ACTTATCCACTATAGA-3'/3'-TGAATAGGTGATATCT-5' dsDNA (unknown origin) assessed as change in melting temperature at 2.5 uM by spectrophotometric method; type: nucleic-acid assay
[22] = tested on: A549; test: Antiproliferative activity against human A549 cells after 96 hrs by WST8 assay; type: functional, cell-based; procedure, shortened: as §2
[23] = target: Cellular tumor antigen p53 (Homo sapiens) (UniProt P04637); test: Activation of p53 in human A549 cells assessed as upregulation of SPATA18 gene expression at 2 uM after 48 hrs by microarray analysis relative to control; type: cell-based; procedure, shortened: as §1
[24] = tested on: A549; test: Downregulation of GUSBP3 gene expression in human A549 cells at 2 uM after 48 hrs by microarray analysis relative to control; type: functional; procedure, shortened: as §1
[25] = target: Cellular tumor antigen p53 (Homo sapiens) (UniProt P04637); test: Activation of p53 in human A549 cells assessed as upregulation of BTG2 gene expression at 2 uM after 48 hrs by microarray analysis relative to control; type: cell-based; procedure, shortened: as §1
[26] = target: Cellular tumor antigen p53 (Homo sapiens) (UniProt P04637); test: Activation of p53 in human A549 cells assessed as upregulation of CD70 gene expression at 2 uM after 48 hrs by microarray analysis relative to control; type: cell-based; procedure, shortened: as §1
[27] = target: Cellular tumor antigen p53 (Homo sapiens) (UniProt P04637); test: Activation of p53 in human A549 cells assessed as upregulation of DDB2 gene expression at 2 uM after 48 hrs by microarray analysis relative to control; type: cell-based; procedure, shortened: as §1
[28] = tested on: A549; test: Upregulation of MIR4713 gene expression in human A549 cells at 2 uM after 48 hrs by microarray analysis relative to control; type: functional; procedure, shortened: as §1
[29] = tested on: A549; test: Downregulation of ASNS gene expression in human A549 cells at 2 uM after 48 hrs by microarray analysis relative to control; type: functional; procedure, shortened: as §1
[30] = target: Histone acetyltransferase p300 (Homo sapiens, UniProt Q09472); test: Inhibition of p300 (unknown origin) using H3 peptide and acetyl-coA as substrate by fluorometric assay
Procedure, shortened: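 Fluorometric HAT kit assay with recombinant p300 core domain as enzyme and acetyl-CoA plus H3 histone peptide as substrates. Effectors were tested at 1 and 5 μM. HeLa nuclear extract served as positive control, and 0.5% DMSO was set as 100% activity.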

[31] = target: Cellular tumor antigen p53 (Homo sapiens) (UniProt P04637); test: Activation of p53 in human A549 cells assessed as upregulation of MDM2 gene expression at 2 uM after 48 hrs by microarray analysis relative to control; type: cell-based; procedure, shortened: as §1
[32] = target: Cellular tumor antigen p53 (Homo sapiens) (UniProt P04637); test: Activation of p53 in human A549 cells assessed as upregulation of CYFIP2 gene expression at 2 uM after 48 hrs by microarray analysis relative to control; type: cell-based; procedure, shortened: as §1
[33] = tested on: A549; test: Upregulation of ANKRD1 gene expression in human A549 cells at 2 uM after 48 hrs by microarray analysis relative to control; type: functional; procedure, shortened: as §1
[34] = tested on: A549; test: Downregulation of ULBP1 gene expression in human A549 cells at 2 uM after 48 hrs by microarray analysis relative to control; type: functional; procedure, shortened: as §1
[35] = tested on: A549; test: Upregulation of GDF15 gene expression in human A549 cells at 2 uM after 48 hrs by microarray analysis relative to control; type: functional; procedure, shortened: as §1
[36] = tested on: A549; test: Upregulation of WDR63 gene expression in human A549 cells at 2 uM after 48 hrs by microarray analysis relative to control; type: functional; procedure, shortened: as §1
[37] = tested on: A549; test: Upregulation of NEFL gene expression in human A549 cells at 2 uM after 48 hrs by microarray analysis relative to control; type: functional; procedure, shortened: as §1
[38] = target: Cellular tumor antigen p53 (Homo sapiens) (UniProt P04637); test: Activation of p53 in human A549 cells assessed as downregulation of CARS gene expression at 2 uM after 48 hrs by microarray analysis relative to control; type: cell-based; procedure, shortened: as §1
[39] = tested on: A549; test: Downregulation of TAS2R30 gene expression in human A549 cells at 2 uM after 48 hrs by microarray analysis relative to control; type: functional; procedure, shortened: as §1
[40] = tested on: A549; test: Upregulation of ABCA12 gene expression in human A549 cells at 2 uM after 48 hrs by microarray analysis relative to control; type: functional; procedure, shortened: as §1
[41] = tested on: A549; test: Upregulation of UIMC1 gene expression in human A549 cells at 2 uM after 48 hrs by microarray analysis relative to control; type: functional; procedure, shortened: as §1
[42] = tested on: A549; test: Upregulation of CDKN1A gene expression in human A549 cells at 2 uM after 48 hrs by microarray analysis relative to control; type: functional; procedure, shortened: as §1

Cellular tumor antigen p53 (Homo sapiens), sequence (P04637 whole entry, looked up): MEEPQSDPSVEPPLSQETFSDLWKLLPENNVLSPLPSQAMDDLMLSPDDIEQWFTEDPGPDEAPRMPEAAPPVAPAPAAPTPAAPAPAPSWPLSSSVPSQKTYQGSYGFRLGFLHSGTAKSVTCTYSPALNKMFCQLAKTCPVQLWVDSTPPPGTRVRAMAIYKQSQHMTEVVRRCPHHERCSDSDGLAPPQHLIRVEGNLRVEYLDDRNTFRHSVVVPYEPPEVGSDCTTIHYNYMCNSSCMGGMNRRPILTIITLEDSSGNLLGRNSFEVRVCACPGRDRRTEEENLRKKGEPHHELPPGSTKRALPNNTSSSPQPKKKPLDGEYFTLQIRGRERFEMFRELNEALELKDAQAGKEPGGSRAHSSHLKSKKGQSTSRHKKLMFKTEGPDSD
Histone acetyltransferase p300, sequence (Q09472 whole entry, the tested form may be a part): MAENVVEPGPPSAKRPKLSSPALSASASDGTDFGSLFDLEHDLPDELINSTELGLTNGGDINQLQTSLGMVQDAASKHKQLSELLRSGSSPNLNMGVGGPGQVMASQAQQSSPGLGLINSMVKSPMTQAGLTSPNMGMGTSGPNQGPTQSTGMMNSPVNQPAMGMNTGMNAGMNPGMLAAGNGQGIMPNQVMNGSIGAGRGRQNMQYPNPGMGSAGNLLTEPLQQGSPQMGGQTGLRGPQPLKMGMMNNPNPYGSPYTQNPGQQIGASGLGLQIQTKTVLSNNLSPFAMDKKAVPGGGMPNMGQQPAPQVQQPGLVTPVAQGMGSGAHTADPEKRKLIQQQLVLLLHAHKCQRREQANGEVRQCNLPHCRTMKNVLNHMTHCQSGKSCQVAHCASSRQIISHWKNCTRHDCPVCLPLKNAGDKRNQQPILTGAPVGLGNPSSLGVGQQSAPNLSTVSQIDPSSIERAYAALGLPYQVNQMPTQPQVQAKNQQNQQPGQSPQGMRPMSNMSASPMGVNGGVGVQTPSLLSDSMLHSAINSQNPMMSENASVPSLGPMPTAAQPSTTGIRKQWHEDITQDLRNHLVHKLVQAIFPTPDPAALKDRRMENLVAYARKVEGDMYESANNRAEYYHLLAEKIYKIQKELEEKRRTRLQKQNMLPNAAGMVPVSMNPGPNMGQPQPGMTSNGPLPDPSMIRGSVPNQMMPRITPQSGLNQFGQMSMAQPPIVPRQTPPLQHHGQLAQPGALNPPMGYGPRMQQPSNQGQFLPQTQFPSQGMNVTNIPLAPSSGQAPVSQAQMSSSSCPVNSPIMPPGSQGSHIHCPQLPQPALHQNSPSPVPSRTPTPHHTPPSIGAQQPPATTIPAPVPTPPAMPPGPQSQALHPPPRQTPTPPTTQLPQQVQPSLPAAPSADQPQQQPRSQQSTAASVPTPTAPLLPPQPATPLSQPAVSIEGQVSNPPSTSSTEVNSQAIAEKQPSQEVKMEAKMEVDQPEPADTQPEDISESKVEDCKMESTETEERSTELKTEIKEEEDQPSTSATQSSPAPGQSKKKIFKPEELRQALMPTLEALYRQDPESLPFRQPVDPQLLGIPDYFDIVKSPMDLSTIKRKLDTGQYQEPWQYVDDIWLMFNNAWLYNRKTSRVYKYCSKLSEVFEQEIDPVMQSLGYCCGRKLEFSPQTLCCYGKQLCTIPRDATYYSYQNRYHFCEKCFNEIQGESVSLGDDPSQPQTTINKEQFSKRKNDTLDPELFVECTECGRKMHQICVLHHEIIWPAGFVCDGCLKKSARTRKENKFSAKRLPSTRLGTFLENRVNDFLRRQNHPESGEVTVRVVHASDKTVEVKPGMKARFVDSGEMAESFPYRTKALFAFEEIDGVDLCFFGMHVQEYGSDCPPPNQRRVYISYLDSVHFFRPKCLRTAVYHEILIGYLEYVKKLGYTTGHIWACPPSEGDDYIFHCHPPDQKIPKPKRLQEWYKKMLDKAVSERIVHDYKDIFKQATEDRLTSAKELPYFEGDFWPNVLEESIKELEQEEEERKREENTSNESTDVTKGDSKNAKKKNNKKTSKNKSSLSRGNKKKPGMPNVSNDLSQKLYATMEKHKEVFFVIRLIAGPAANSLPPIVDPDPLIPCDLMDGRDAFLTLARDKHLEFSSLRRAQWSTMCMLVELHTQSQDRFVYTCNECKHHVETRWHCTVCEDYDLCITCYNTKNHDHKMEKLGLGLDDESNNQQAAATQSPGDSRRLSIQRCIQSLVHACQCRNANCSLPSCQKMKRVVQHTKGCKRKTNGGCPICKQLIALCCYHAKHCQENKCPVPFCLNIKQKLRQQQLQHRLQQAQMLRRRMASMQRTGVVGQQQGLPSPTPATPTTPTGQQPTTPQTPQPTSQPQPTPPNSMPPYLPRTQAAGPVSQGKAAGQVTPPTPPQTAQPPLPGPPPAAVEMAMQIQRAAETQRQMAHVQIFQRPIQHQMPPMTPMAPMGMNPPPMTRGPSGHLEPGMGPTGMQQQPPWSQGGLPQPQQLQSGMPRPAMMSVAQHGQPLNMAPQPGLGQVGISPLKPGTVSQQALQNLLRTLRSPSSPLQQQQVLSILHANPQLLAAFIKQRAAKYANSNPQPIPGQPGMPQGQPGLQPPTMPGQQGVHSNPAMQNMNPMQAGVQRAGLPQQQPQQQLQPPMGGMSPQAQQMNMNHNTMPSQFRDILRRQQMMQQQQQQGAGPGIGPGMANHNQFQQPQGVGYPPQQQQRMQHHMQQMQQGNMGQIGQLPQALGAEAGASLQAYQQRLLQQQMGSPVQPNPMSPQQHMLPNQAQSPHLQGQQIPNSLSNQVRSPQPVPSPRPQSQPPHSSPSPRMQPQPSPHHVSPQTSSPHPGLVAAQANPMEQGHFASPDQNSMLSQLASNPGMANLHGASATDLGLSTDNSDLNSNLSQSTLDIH

With `CC1=NN(c2ccc(C(=O)NCCOCCOCC(=O)NCCC(=O)Nc3cc(C(=O)Nc4cn(C)c(C(=O)Nc5cn(C)c(C(=O)Nc6cc(C(=O)NCCCC(=O)Nc7cc(C(=O)Nc8cc(C(=O)Nc9cc(C(=O)Nc%10cc(C(=O)NCCCN(C)C)n(C)c%10)n(C)c9)n(C)c8)n(C)c7)n(C)c6)n5)n4)n(C)c3)cc2)C(=O)/C1=C/c1ccc(-c2cc(C)c(C)cc2[N+](=O)[O-])o1` the “fold change (FC)” value [1] was 2.32, the “fold change (FC)” value [2] was 1.88 and the Activity [3] was “Active”. For the same compound, the fold change (FC) [4] was 2.34, the ΔTm [5] was 18.1 °C and the “fold change (FC)” value [6] was 1.86. The fold change (FC) [7] was 2.53, the “fold change (FC)” value [8] was 2.13 and the viability at 10 µM [9] was 69.3%. The fold change (FC) [10] was 3.64, the “fold change (FC)” value [11] was 1.89 and the fold change (FC) [12] was 1.91. The fold change (FC) [13] was 1.83, the fold change (FC) [14] was 1.85 and the “fold change (FC)” value [15] was 1.89. The “fold change (FC)” value [16] was 1.81, the “fold change (FC)” value [17] was 1.81 and the fold change (FC) [18] was 2. For the same compound, the viability at 10 µM [19] was 78.4%, the IC50 [20] was 2.6 µM and the ΔTm [21] was 11.5 °C. For the same compound, the Activity [22] was “Dose-dependent effect”, the IC50 ([22]; A549, 96 h) was 1.8 µM and the fold change (FC) [23] was 2.98. The “fold change (FC)” value [24] was 2.63, the fold change (FC) [25] was 2.35 and the fold change (FC) [26] was 1.83. The fold change (FC) [27] was 1.8, the “fold change (FC)” value [28] was 1.94 and the “fold change (FC)” value [29] was 2.01. It also gave an IC50 [30] of 3.9 to 4.2 µM, a fold change (FC) [31] of 1.97 and a fold change (FC) [32] of 1.88. For the same compound, the “fold change (FC)” value [33] was 1.81, the “fold change (FC)” value [34] was 2.34 and the “fold change (FC)” value [35] was 1.81. The “fold change (FC)” value [36] was 2.03, the “fold change (FC)” value [37] was 1.8 and the fold change (FC) [38] was 1.9. The “fold change (FC)” value [39] was 2.01, the “fold change (FC)” value [40] was 2.42 and the “fold change (FC)” value [41] was 1.94. The “fold change (FC)” value [42] was 2.28.
